≈ marks a conversion by molar mass, not a printed value. Calls of active or inactive are those of the source. No cut-off for these calls is given here.

These results are taken from ChEMBL document CHEMBL1139399, “Synthesis and biological evaluation of glucuronide prodrugs of the histone deacetylase inhibitor CI-994 for application in selective cancer chemotherapy” (Bioorg Med Chem, 2008).

A short description of series [1]: Stability in 0.02M phosphate buffer at pH 7 after 72 hrs. The series is classed as physicochemical. Particulars: pH 7, 72 h. The procedure, abridged: (§1)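 Compounds held in 0.02 M phosphate buffer (pH 2.1 or pH 7 as per line) at 37 °C for 72 h; degradation followed by HPLC with UV detection.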
Series [2] in a line: Stability in 0.02M phosphate buffer at pH 2.1 after 72 hrs. The series is classed as physicochemical. Particulars: pH 2.1, 72 h. The procedure, abridged:
as §1

For series [3], the system named is NCI-H661. Description: Antiproliferative activity against human NCI-H661 cells after 48 hrs in presence of beta-glucuronidase. Format: functional, cell-based. To be noted: NCI-H661, 48 h. The procedure, abridged: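 NCI-H661 cells in RPMI 1640 + 10% FCS (37 °C, 5% CO2); E. coli β-glucuronidase added to culture medium at 40 U/ml. 4 × 10^3 cells/well plated 24 h before compound, 48 h treatment, then XTT added and 4 h further incubation at 37 °C; absorbance at 480 nm. Three experiments in triplicate, standard deviation shown.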

Series [4] can be described thus: Aqueous solubility in phosphate buffer at pH 7. The series is classed as physicochemical. The procedure, abridged: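 Solubility in 0.02 M phosphate buffer, pH 7; sample filtered through 0.45 µm filter, diluted in HPLC phase and quantified by HPLC (UV) against a calibration curve of 0.1–0.025 mg/mL prepared from a DMSO stock diluted in the same buffer.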
Series [5] relates to NCI-H661. As to the kind of experiment: Antiproliferative activity against human NCI-H661 cells after 48 hrs. The series is classed as functional, cell-based. The procedure, abridged: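 NCI-H661 NSCLC cells grown in RPMI 1640 + 10% FCS, 37 °C, 5% CO2; 4 × 10^3 cells/well seeded, grown 24 h, then exposed to compound for 48 h without β-glucuronidase. XTT labeling mixture added, further 4 h at 37 °C, absorbance read at 480 nm. Three experiments in triplicate; standard deviation shown.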

Series [6] has as its target Histone deacetylase (Homo sapiens) (UniProt Q13547+O15379+Q9UBN7+Q92769+Q9UQL6+Q8WUI4+Q9BY41+Q96DB2+P56524+Q9UKV0+Q969S8). Description: Inhibition of HDAC in human NCI-H661 cells assessed as histone H4 acetylation after 6 hrs in presence of beta-glucuronidase by Western blot analysis. Format: cell-based. The procedure, abridged: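 NCI-H661 cells (5 × 10^5) exposed 6 h with β-glucuronidase (40 U/ml) in medium; compounds at 100 µM, TSA control 100 nM, DMSO 0.1%. Laemmli buffer lysis, sonication, SDS–PAGE; blots probed with rabbit polyclonal anti-acetyl-histone H4 (1/500), α-tubulin loading control (1/2000), HRP secondaries (1/5000), ECL detection.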
A general note: In western blotting, separated proteins are transferred to a membrane and probed.

A short description of series [7]: Stability in cell culture medium in presence of 10% foetal calf serum. The series is classed as ADME. To be noted: cattle. The procedure, abridged: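 Incubation in cell culture medium supplemented with 10% foetal calf serum at 37 °C; solution monitored by HPLC (UV detection) over 72 h.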

By IC50 is commonly meant the point on the concentration scale where inhibition reaches its midpoint. One may read the solubility as the dissolved amount per volume that the medium holds. With `CC(=O)Nc1ccc(C(=O)Nc2ccccc2NC(=O)O[C@@H]2O[C@H](C(=O)O)[C@@H](O)[C@H](O)[C@H]2O)cc1`, the Stability entry in series [1], in series [2] and in series [7] was “Stable” in each case. The IC50 with NCI-H661 [3] was found to be 20 µM. The same molecule gave a solubility in series [4] of 1000 µg/mL (≈ 2040 µM). The result in the series on NCI-H661 [5] was inactive. Also, the outcome in series [6] was Active.
`CC(=O)Nc1ccc(C(=O)Nc2ccccc2N)cc1` [TACEDINALINE] had a solubility in series [4] of 80 µg/mL (≈ 297 µM). In the series on NCI-H661 [5] (NCI-H661, 48 h), this molecule returned an IC50 of 20 µM.
Consider `CC(=O)Nc1ccc(C(=O)Nc2ccccc2NC(=O)OCc2ccc(O[C@@H]3O[C@H](C(=O)O)[C@@H](O)[C@H](O)[C@H]3O)c([N+](=O)[O-])c2)cc1`, for which the Stability entry in series [1], in series [2] and in series [7] was “Stable” in each case. Also, the IC50 in the series with NCI-H661 [3] was 20 µM. The molecule also had a solubility in series [4] of 1000 µg/mL (≈ 1560 µM). In the series with NCI-H661 [5], the outcome was inactive. In addition, the outcome in series [6] was Active.
